Reference: ChEMBL document CHEMBL1122168, “Species- or isozyme-specific enzyme inhibitors. 6. Synthesis and evaluation of two-substrate condensation products as inhibitors of hexokinases and thymidine kinases” (J Med Chem, 1982)

Key:
[1] = molecular target: T1, Hexokinase-2 (Rattus norvegicus) (UniProt P27881); assay: Evaluated for the inhibition of Hexokinase, type II catalyzed reactions at 0.3 mM concentration
T1 sequence (whole entry): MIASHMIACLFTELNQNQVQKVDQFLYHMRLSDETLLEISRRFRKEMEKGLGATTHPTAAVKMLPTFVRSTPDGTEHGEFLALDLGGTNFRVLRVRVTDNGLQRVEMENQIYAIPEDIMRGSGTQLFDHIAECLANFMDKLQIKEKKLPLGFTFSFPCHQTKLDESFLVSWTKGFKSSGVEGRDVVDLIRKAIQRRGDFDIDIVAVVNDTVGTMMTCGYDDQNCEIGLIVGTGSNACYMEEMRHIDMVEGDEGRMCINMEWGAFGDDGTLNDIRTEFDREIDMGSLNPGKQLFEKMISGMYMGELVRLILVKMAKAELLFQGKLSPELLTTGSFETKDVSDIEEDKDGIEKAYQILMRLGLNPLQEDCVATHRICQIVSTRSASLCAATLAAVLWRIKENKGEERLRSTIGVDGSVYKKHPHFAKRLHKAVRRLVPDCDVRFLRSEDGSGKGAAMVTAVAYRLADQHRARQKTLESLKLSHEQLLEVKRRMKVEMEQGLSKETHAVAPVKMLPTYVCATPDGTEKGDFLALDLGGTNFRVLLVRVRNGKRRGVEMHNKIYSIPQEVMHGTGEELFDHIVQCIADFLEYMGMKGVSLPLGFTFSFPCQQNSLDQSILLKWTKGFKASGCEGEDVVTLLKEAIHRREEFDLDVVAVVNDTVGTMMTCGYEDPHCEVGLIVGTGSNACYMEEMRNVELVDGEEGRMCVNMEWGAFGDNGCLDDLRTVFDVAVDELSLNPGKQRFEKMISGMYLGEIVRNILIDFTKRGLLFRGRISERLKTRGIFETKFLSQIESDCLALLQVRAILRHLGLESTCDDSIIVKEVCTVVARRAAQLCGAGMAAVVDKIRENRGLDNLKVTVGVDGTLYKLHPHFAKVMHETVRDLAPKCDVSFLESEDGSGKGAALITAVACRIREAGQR
Procedure, shortened: (§1)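 Rat HK I, II or III from isoelectric focusing, dialysed with 0.5 mM DTT. PK/LDH-coupled assay in 0.05 M Tris-HCl pH 7.6 with 6.6 mM MgCl2, 10 mM α-D-glucose, 0.45 mM NADH, 0.55 mM PEP and 20 mM KCl. Reactions started with enzyme; rates read from 340 nm absorbance change at 22 °C.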

[2] = molecular target: T1, Hexokinase-2 (Rattus norvegicus); assay: Evaluated for the inhibition of Hexokinase, type II catalyzed reactions at 0.6 mM concentration
Procedure, shortened: as §1

[3] = Evaluated for the inhibition constant Ki against hexokinase in yeast; set-up: species or system Saccharomyces cerevisiae
Procedure, shortened: (§2)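 Yeast HK or rat HK II (isoelectric focusing, dialysed with 0.5 mM DTT). PK/LDH-coupled assay in 0.05 M Tris-HCl pH 7.6 with 6.6 mM MgCl2, 10 mM glucose, 0.45 mM NADH, 0.55 mM PEP, 20 mM KCl. NADH loss followed at 340 nm, 22 °C. Variable MgATP at 0.6–4.0 × KM. Inhibitors given as equimolar Mg complexes.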

[4] = molecular target: T2, Hexokinase-3 (Rattus norvegicus) (UniProt P27926); assay: Evaluated for the inhibition of Hexokinase type III catalyzed reactions at 0.3 mM concentration
T2 sequence (whole entry): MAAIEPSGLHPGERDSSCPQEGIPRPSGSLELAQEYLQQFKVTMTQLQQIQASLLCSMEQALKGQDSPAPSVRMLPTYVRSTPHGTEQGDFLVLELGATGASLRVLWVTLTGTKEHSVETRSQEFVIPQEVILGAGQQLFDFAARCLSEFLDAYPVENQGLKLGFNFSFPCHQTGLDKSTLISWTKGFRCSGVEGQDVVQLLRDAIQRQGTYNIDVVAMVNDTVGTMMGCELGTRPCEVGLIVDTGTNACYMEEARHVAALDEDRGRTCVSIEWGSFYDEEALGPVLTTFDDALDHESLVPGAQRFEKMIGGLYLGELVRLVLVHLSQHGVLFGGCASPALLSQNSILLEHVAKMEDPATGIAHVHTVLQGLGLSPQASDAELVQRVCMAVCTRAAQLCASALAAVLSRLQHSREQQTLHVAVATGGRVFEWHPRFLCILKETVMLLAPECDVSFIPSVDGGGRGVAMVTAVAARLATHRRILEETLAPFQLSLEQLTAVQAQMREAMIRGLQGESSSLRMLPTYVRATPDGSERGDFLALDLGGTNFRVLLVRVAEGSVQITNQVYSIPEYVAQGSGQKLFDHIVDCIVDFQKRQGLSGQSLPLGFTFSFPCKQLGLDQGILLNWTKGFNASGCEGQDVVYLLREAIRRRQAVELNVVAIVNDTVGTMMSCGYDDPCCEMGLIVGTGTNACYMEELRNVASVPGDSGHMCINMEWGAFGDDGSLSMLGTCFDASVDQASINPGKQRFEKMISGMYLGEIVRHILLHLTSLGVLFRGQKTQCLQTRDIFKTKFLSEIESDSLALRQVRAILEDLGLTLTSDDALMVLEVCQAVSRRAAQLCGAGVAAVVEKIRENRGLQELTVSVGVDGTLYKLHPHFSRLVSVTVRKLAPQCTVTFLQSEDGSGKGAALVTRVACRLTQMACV
Procedure, shortened: as §1

[5] = molecular target: T2, Hexokinase-3 (Rattus norvegicus); assay: Evaluated for the inhibition of Hexokinase type III catalyzed reactions at 0.6 mM concentration
Procedure, shortened: as §1

[6] = molecular target: T3, Hexokinase-1 (Rattus norvegicus) (UniProt P05708); assay: Evaluated for the inhibition of Hexokinase, type I -catalyzed reactions at 0.6 mM concentration
T3 sequence (whole entry): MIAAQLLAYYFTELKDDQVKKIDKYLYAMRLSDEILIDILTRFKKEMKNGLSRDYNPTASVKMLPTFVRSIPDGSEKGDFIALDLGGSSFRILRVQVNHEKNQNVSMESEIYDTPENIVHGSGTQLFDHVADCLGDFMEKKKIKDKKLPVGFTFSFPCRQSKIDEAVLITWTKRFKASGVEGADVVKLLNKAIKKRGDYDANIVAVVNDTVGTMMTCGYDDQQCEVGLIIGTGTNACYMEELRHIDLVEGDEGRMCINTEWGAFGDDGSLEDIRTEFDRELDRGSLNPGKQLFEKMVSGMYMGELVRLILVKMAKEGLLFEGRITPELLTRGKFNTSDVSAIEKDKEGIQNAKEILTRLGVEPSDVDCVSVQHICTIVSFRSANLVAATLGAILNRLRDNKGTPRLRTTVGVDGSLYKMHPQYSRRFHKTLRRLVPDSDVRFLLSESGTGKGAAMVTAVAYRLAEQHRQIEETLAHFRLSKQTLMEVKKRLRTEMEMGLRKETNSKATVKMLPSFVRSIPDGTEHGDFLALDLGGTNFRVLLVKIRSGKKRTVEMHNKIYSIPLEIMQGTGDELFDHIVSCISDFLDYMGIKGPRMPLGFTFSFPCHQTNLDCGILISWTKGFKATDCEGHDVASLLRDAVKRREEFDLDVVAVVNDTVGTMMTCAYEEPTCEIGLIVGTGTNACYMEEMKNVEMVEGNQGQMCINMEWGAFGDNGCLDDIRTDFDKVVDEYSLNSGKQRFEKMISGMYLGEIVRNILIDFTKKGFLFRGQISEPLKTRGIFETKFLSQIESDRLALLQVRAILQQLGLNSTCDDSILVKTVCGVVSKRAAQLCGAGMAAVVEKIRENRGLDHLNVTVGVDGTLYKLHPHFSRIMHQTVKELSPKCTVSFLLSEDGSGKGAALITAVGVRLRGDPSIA
Procedure, shortened: as §1

[7] = molecular target: T3, Hexokinase-1 (Rattus norvegicus); assay: Evaluated for the inhibition of Hexokinase, type I -catalyzed reactions at 0.3 mM concentration
Procedure, shortened: as §1

Hexokinase-2 = molecular target: T4, Hexokinase-2 (Rattus norvegicus, UniProt P27881); assay: Evaluated for the inhibition constant Ki against Hexokinase, type II
T4 sequence (P27881 whole entry): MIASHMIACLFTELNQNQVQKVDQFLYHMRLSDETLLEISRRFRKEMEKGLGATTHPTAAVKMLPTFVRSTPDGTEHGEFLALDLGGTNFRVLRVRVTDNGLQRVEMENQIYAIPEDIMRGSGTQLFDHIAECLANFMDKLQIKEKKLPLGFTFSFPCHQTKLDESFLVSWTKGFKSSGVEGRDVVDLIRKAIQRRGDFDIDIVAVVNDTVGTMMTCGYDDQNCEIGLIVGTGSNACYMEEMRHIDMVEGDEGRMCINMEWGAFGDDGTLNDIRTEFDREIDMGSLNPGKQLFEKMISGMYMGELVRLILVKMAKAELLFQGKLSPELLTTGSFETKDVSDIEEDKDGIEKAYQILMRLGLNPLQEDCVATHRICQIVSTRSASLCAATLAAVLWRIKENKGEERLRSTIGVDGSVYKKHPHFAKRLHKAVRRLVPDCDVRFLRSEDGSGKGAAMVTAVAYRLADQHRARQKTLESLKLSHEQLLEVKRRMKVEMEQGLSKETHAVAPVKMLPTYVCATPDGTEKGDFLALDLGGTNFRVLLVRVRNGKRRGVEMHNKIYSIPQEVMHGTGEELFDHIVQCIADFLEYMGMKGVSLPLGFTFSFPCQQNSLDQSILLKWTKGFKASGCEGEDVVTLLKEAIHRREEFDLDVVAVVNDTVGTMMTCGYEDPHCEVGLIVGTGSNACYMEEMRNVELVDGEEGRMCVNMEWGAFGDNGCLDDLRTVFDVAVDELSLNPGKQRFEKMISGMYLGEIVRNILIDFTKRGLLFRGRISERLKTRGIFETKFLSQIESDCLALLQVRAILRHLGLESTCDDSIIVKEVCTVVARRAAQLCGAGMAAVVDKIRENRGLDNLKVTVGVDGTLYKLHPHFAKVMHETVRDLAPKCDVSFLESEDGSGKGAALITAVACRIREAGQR
Procedure, shortened: as §2

[8] = molecular target: T3, Hexokinase-1 (Rattus norvegicus); assay: Evaluated for the inhibition of Hexokinase, type I -catalyzed reactionsI at 0.6 mM concentration
Procedure, shortened: as §1

[9] = molecular target: T1, Hexokinase-2 (Rattus norvegicus); assay: Evaluated for the inhibition of Hexokinase, type II catalyzed reactionsI at 0.3 mM concentration
Procedure, shortened: as §1

[10] = substrate: Nc1ncnc2c1ncn2[C@@H]1O[C@H](COP(=O)(O)OP(=O)(O)OP(=O)(O)O)[C@@H](O)[C@H]1O
[11] = substrate: Cc1cn([C@H]2C[C@H](O)[C@@H](CO)O2)c(=O)[nH]c1=O
[12] = substrate: Nc1ncnc2c1ncn2[C@@H]1O[C@H](COP(=O)(O)OP(=O)(O)OP(=O)(O)O)[C@@H](O)[C@H]1O; remark: listed apart in the source
[13] = substrate: Cc1cn([C@H]2C[C@H](O)[C@@H](CO)O2)c(=O)[nH]c1=O; remark: listed apart in the source
[14] = substrate: Nc1ncnc2c1ncn2[C@@H]1O[C@H](COP(=O)(O)OP(=O)(O)OP(=O)(O)O)[C@@H](O)[C@H]1O; remark: listed apart in the source

## Nc1ncnc2c1ncn2[C@@H]1O[C@H](COP(=O)(O)OP(=O)(O)OP(=O)(O)O)[C@@H](O)[C@H]1O
Saccharomyces cerevisiae
  Km: 210 µM

## Nc1ncnc2c1ncn2C1O[C@H](COP(=O)(O)OP(=O)(O)OP(=O)(O)OP(=O)(O)OC[C@@H]2O[C@@H](O)[C@@H](O)[C@H](O)[C@H]2O)[C@@H](O)[C@H]1O (stereo partly specified)
[1]
  inhibition: 28%
[2]
  inhibition: 30%
[3]
  Ki: 3.5 mM
[4]
  inhibition: 6.5%
[5]
  inhibition: 8.7%
[6]
  inhibition: 8%
[7]
  inhibition: 4.7%

## Nc1ncnc2c1ncn2C1O[C@H](COP(=O)(O)OP(=O)(O)OP(=O)(O)OC[C@@H]2O[C@@H](O)[C@@H](O)[C@H](O)[C@H]2O)[C@@H](O)[C@H]1O (stereo partly specified)
Hexokinase-2
  Ki: 2.2 mM
[8]
  inhibition: 5.6%
[2]
  inhibition: 10.1%
[9]
  inhibition: 4.4%
[3]
  Ki: 1.4 mM
[4]
  inhibition: 3.1%
[5]
  inhibition: 6.2%
[7]
  inhibition: 9.3%

B1: Hexokinase-2 (Rattus norvegicus), P27881 (protein)
chain: MIASHMIACLFTELNQNQVQKVDQFLYHMRLSDETLLEISRRFRKEMEKGLGATTHPTAAVKMLPTFVRSTPDGTEHGEFLALDLGGTNFRVLRVRVTDNGLQRVEMENQIYAIPEDIMRGSGTQLFDHIAECLANFMDKLQIKEKKLPLGFTFSFPCHQTKLDESFLVSWTKGFKSSGVEGRDVVDLIRKAIQRRGDFDIDIVAVVNDTVGTMMTCGYDDQNCEIGLIVGTGSNACYMEEMRHIDMVEGDEGRMCINMEWGAFGDDGTLNDIRTEFDREIDMGSLNPGKQLFEKMISGMYMGELVRLILVKMAKAELLFQGKLSPELLTTGSFETKDVSDIEEDKDGIEKAYQILMRLGLNPLQEDCVATHRICQIVSTRSASLCAATLAAVLWRIKENKGEERLRSTIGVDGSVYKKHPHFAKRLHKAVRRLVPDCDVRFLRSEDGSGKGAAMVTAVAYRLADQHRARQKTLESLKLSHEQLLEVKRRMKVEMEQGLSKETHAVAPVKMLPTYVCATPDGTEKGDFLALDLGGTNFRVLLVRVRNGKRRGVEMHNKIYSIPQEVMHGTGEELFDHIVQCIADFLEYMGMKGVSLPLGFTFSFPCQQNSLDQSILLKWTKGFKASGCEGEDVVTLLKEAIHRREEFDLDVVAVVNDTVGTMMTCGYEDPHCEVGLIVGTGSNACYMEEMRNVELVDGEEGRMCVNMEWGAFGDNGCLDDLRTVFDVAVDELSLNPGKQRFEKMISGMYLGEIVRNILIDFTKRGLLFRGRISERLKTRGIFETKFLSQIESDCLALLQVRAILRHLGLESTCDDSIIVKEVCTVVARRAAQLCGAGMAAVVDKIRENRGLDNLKVTVGVDGTLYKLHPHFAKVMHETVRDLAPKCDVSFLESEDGSGKGAALITAVACRIREAGQR
[10]
  Km: 710 µM

B2: Thymidine kinase, cytosolic (Rattus norvegicus), P27158 (protein)
chain: MSYINLPTVLPISPSKTRGQIQVILGPMFSGKSTELMRRVRRFQIAQYKCLVIKYAKDTRYSNSFSTHDRNTMDALPACMLKDVAQEALGVAVIGIDEGQFFPDIVDFCETMANTGKTVIV
[11]
  Km: 8 µM
[12]
  Km: 190 µM
[13]
  Km: 1.6 µM
[14]
  Km: 180 µM
